Columns and labels:
[1] = target: T1, Amine oxidase [flavin-containing] A (Rattus norvegicus, UniProt P21396); test: Inhibition of rat brain MAOA
T1 sequence (P21396 whole entry): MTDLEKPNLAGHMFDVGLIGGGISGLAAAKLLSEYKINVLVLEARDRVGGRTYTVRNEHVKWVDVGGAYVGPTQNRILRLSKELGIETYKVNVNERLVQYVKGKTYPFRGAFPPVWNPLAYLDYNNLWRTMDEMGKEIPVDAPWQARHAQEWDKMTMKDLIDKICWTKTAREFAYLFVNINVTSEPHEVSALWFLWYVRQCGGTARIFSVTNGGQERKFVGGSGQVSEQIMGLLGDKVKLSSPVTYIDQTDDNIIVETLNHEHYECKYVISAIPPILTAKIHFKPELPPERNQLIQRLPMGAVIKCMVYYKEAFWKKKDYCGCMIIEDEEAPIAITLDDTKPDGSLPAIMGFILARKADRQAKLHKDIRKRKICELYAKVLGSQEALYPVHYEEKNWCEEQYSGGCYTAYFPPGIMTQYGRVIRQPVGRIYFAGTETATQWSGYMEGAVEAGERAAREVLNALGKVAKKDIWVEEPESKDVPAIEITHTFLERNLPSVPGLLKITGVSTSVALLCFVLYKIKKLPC
Procedure, shortened: (§1)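 Enzyme was a crude brain mitochondrial suspension from male Sprague–Dawley rats (180–220 g). Substrates were 5-HT 100 μM for MAO-A and DMAPEA 5 μM for MAO-B. Substrates and metabolites were measured by C18 reverse-phase HPLC with electrochemical detection. IC50 was taken from % inhibition versus -log concentration, at least two experiments in triplicate, mean ± SD. Ki came from Cheng-Prusoff.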

[2] = target: T2, Amine oxidase [flavin-containing] B (Rattus norvegicus, UniProt P19643); test: Inhibition of rat brain MAOB; procedure, shortened: as §1
T2 sequence (P19643 whole entry): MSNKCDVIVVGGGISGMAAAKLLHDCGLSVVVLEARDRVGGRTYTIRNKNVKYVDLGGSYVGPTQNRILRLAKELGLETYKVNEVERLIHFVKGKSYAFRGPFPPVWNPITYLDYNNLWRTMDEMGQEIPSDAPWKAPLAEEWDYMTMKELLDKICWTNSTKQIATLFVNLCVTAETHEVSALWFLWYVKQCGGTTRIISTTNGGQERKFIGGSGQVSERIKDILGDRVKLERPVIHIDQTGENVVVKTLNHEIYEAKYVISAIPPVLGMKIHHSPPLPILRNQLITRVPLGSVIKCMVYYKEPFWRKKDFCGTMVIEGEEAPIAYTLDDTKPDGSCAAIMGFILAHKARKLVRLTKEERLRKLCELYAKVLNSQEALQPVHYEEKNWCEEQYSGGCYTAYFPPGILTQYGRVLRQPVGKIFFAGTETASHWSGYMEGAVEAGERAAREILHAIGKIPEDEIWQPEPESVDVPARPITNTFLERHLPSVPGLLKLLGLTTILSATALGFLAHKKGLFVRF

[3] = target: T3, Amine oxidase [flavin-containing] A (Homo sapiens, UniProt P21397); test: Inhibition of human recombinant MAOA expressed in Pichia pastoris
T3 sequence (P21397 whole entry): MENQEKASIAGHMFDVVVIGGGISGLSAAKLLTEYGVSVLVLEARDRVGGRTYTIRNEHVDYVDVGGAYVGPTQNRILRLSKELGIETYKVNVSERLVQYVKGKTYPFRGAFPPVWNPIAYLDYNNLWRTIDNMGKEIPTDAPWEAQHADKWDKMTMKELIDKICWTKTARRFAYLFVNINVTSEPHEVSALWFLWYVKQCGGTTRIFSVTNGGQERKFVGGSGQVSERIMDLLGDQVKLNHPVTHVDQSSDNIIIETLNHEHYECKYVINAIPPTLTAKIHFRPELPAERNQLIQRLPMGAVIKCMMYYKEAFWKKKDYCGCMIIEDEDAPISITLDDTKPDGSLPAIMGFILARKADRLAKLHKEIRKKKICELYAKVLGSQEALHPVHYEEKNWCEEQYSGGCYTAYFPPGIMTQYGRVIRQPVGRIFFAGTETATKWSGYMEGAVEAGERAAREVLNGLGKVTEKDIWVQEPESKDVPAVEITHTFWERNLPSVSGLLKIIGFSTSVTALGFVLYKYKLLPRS
Procedure, shortened: (§2)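 Purified recombinant enzyme desalted on Sephadex G-25 into 50 mM potassium phosphate pH 7.5 with 0.8% β-octyl-glucoside. Activity was read spectrophotometrically with and without inhibitor in 50 mM HEPES pH 7.5 with 0.5% reduced Triton X-100 at 25°C. Substrates were kynuramine for MAO-A and benzylamine for MAO-B.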

[4] = target: T4, Amine oxidase [flavin-containing] B (Homo sapiens, UniProt P27338); test: Inhibition of human recombinant MAOB expressed in Pichia pastoris; procedure, shortened: as §2
T4 sequence (P27338 whole entry): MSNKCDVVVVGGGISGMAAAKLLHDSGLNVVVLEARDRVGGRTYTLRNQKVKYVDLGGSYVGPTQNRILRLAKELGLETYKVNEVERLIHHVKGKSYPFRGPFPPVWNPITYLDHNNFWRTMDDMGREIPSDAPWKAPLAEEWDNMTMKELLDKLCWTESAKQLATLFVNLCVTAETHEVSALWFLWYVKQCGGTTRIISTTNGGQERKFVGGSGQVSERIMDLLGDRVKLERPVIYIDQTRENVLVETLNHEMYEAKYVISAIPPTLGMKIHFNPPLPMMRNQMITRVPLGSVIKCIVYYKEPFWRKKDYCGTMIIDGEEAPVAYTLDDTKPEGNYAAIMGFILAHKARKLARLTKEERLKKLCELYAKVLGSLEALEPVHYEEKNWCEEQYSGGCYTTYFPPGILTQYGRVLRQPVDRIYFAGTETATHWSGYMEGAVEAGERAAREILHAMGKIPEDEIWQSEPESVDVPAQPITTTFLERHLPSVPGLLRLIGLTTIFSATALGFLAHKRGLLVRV

Compound	Ki [1] [µM]	Ki [2] [µM]	Ki [3] [µM]	Ki [4] [µM]
CCCSc1ccc(C[C@H](C)N)cc1	0.115	15000	0.03	14
CCSc1ccc(C[C@H](C)N)cc1	0.054	> 100	0.075	> 100
CCCCSc1ccc(C[C@H](C)N)cc1	0.392	8.92	0.022	4.58
CSc1ccc(C[C@H](C)N)cc1	0.245	> 100	0.133	
